Laboratory results taken from ChEMBL document CHEMBL1155213, “Solvent free synthesis of 1,5-disubstituted tetrazoles derived from Baylis Hillman acetates as potential TNF-alpha inhibitors” (2009).

Assays:
Blood [1] = experiment: Inhibition of LPS-induced TNFalpha production in human whole blood at 10 uM treated 1 hr before LPS challenge measured after 5 hrs by ELISA; assay type: functional
Outline: (§1)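 Whole blood aliquots preincubated 1 h at 37 °C with test compound (10 or 100 μM solution) or DMSO vehicle, then stimulated with LPS in PBS (final 1 ng/ml). Incubated a further 5 h at 37 °C, stopped on ice 10 min. Plasma separated by centrifugation (3000 rpm, 10 min, 4 °C), stored at −70 °C. Plasma TNF-α quantified by ELISA.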

Blood [2] = experiment: Inhibition of LPS-induced TNFalpha production in human whole blood at 100 uM treated 1 hr before LPS challenge measured after 5 hrs by ELISA; assay type: functional; outline: as §1

| Structure (SMILES) | inhibition at 10 µM (Blood [1]) | inhibition at 100 µM (Blood [2]) |
| --- | --- | --- |
| COC(=O)/C(=C/c1ccccc1)Cn1nnnc1-c1ccccc1 | 14.6% | 35.1% |
| COC(=O)/C(=C/c1ccc(OC)cc1)Cn1nnnc1-c1ccccc1 | 22.2% | 46.3% |
| COC(=O)/C(=C/c1ccc(OC)cc1)Cn1nnnc1-c1ccncc1 | 8.6% | 12.9% |
| COC(=O)/C(=C/c1ccc(OC)cc1)Cn1nnnc1-c1cccnc1 | 5.4% | 30.2% |
| COC(=O)/C(=C/c1ccccc1)Cn1nnnc1-c1ccncc1 | 18.2% | 67% |
